Assay results reported in ChEMBL document CHEMBL4834402, “Discovery of TAK-981, a First-in-Class Inhibitor of SUMO-Activating Enzyme for the Treatment of Cancer” (J Med Chem, 2021).
Converted amounts (≈) assume the structure as drawn. Blank lines part the entries; values can stand above or below the compound they belong to.

Assays:
[1] = Efflux ratio of apparent permeability across basolateral to apical side over apical to basolateral side in human Caco-2 cells; format: ADME, cell-based
[2] = Volume of distribution at steady state in rat plasma at 1 mg/kg, iv; format: ADME, organism-based; details: read-out: Vdss
[3] = Inhibition of recombinant UAE (unknown origin) in presence of ATP at Km concentration by HTRF assay; set-up: species or system Homo sapiens
[4] = Apparent permeability across apical to basolateral side in human Caco2 cells; format: ADME, cell-based; details: Caco-2
[5] = Clearance in rat plasma at 1 mg/kg, iv; format: ADME, organism-based; details: in vivo
[6] = target: T1, SUMO-activating enzyme (Homo sapiens, UniProt Q9UBT2); test: Inhibition of recombinant SAE (unknown origin) assessed as reduction in transfer of SUMO1 to UBC9 using SUMO1 as a substrate in presence of ATP at Km concentration by HTRF assay; format: protein-complex assay
T1 sequence (Q9UBE0 whole entry): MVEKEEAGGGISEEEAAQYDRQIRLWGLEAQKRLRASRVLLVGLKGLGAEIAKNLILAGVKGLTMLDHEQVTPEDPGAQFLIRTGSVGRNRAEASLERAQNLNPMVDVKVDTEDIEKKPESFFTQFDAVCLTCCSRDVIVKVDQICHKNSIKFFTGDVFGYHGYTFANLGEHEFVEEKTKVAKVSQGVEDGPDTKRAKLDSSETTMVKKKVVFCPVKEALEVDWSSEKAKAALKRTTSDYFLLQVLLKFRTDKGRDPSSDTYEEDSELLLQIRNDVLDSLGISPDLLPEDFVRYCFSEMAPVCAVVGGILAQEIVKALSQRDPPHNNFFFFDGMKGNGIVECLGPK
T1 sequence (Q9UBT2 whole entry): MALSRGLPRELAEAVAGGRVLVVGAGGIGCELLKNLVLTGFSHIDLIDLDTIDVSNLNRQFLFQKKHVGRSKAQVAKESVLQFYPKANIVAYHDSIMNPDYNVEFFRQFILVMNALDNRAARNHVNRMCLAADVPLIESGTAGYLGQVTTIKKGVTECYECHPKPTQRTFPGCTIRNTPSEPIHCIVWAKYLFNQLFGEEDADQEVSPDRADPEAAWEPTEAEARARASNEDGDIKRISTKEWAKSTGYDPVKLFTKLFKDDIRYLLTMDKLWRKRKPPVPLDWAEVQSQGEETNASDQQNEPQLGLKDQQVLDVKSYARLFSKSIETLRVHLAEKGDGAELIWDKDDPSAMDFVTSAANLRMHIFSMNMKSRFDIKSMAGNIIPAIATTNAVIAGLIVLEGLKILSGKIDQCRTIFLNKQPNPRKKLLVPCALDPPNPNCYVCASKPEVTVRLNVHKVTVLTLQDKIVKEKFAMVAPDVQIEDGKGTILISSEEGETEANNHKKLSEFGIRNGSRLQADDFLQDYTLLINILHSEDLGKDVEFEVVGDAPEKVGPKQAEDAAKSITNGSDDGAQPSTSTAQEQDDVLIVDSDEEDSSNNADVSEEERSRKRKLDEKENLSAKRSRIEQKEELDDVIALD
Procedure, shortened: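 HTRF transthiolation assay measuring transfer of SUMO1 to UBC9, the E2 for SAE.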

[7] = Lipophilicity, logD of compound at pH 7.4; format: physicochemical; details: buffer
[8] = system: HCT-116; test: Cytotoxicity against human HCT116 cells assessed as reduction in cell viability after 72 hrs by CellTiter-Glo luminescent assay; format: functional, cell-based; details: HCT-116, 72 h
[9] = Solubility of compound in 10% hydroxypropyl-beta-cyclodextrin after 24 hrs; format: physicochemical
[10] = target: T2, NEDD8 activating enzyme (Homo sapiens, UniProt Q8TBC4); test: Inhibition of recombinant NAE (unknown origin) in presence of ATP at Km concentration by HTRF assay; format: protein-complex assay
T2 sequence (Q8TBC4 whole entry): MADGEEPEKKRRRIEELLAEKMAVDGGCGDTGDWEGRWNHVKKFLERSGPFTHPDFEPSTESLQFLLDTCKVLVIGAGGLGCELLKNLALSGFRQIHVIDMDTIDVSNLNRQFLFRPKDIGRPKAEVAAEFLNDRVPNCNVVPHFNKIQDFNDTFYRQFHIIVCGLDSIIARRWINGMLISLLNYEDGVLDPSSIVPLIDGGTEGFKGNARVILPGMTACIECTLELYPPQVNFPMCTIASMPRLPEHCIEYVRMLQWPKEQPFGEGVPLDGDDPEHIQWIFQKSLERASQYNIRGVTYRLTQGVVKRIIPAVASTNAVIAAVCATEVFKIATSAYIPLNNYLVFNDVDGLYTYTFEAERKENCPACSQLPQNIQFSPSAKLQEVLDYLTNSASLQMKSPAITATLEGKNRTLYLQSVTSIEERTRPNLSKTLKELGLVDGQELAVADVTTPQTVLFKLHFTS
T2 sequence (Q13564 whole entry): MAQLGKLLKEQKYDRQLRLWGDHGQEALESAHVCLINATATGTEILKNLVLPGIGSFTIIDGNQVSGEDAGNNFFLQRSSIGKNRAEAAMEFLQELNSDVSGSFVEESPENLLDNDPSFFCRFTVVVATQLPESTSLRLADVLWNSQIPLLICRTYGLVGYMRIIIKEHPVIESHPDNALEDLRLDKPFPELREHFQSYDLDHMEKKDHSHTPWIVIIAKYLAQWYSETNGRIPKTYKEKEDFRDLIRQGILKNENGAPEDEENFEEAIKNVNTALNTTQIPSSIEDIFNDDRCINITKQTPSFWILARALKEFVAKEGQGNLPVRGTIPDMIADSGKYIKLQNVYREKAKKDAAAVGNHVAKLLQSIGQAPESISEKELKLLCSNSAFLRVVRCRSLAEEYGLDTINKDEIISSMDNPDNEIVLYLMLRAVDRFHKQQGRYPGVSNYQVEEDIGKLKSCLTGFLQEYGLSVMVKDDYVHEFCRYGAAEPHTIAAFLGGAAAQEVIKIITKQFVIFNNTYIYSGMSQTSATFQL

[11] = Half life in rat plasma at 1 mg/kg, iv; format: ADME, organism-based
[12] = AUC in rat plasma at 10 mg/kg, po; format: ADME, organism-based; set-up: dose 10 mg/kg
[13] = AUC in rat plasma at 1 mg/kg, iv; format: ADME, organism-based; set-up: dose 1 mg/kg
[14] = Oral bioavailability in rat blood at 10 mg/kg; format: ADME, organism-based
[15] = Clearance in rat blood at 1 mg/kg, iv; format: ADME, organism-based; details: in vivo
[16] = system: OCI-Ly10; test: Cytotoxicity against human OCI-LY10 cells assessed as reduction in cell viability after 72 hrs by CellTiter-Glo luminescent assay; format: functional, cell-based; details: OCI-Ly10, 72 h
[17] = target: Carbonic anhydrase 2 (Homo sapiens, UniProt P00918); test: Inhibition of recombinant human CA2 expressed in Escherichia coli using fluorescein diacetate as substrate at […] by fluorometric esterase assay
[18] = AUC in rat blood at 1 mg/kg, iv; format: ADME, organism-based; set-up: dose 1 mg/kg
[19] = Volume of distribution at steady state in rat blood at 1 mg/kg, iv; format: ADME, organism-based; details: read-out: Vdss
[20] = target: T1, SUMO-activating enzyme; test: Inhibition of SAE in human HCT116 cells assessed as reduction in redistribution of SUMO2/3 proteins from nucleus to cytosol incubated for 4 hrs by immunofluorescence assay; format: cell-based, HCT-116
Procedure, shortened: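 HCT-116 cells exposed to compound across a concentration range for 4 h, then stained with anti-SUMO2/3 monoclonal antibody. Automated imaging scored the nuclear (inner) to cytoplasmic (outer) SUMO2/3 ratio. IC50 taken from the dose response.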

[21] = AUC in rat blood at 10 mg/kg, po; format: ADME, organism-based; set-up: dose 10 mg/kg
[22] = target: Carbonic anhydrase 1 (Homo sapiens, UniProt P00915); test: Inhibition of human erythrocyte CA1 using fluorescein diacetate as substrate at […] by fluorometric esterase assay
Sequence of Carbonic anhydrase 1 (P00915 whole entry): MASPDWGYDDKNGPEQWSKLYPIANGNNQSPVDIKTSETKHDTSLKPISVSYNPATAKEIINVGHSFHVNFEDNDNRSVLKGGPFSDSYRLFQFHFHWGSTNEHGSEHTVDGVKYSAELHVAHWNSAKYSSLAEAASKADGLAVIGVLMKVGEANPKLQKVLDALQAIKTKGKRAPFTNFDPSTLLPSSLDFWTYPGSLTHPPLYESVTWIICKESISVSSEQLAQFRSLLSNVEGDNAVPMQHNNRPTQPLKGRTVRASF

[23] = Half life in rat blood at 1 mg/kg, iv; format: ADME, organism-based
[24] = Oral bioavailability in rat plasma at 10 mg/kg; format: ADME, organism-based
[25] = Apparent permeability across basolateral to apical side in human Caco2 cells; format: ADME, cell-based; details: Caco-2
[26] = Dissociation constant , pKa of the compound; format: physicochemical
[27] = target: T2, NEDD8 activating enzyme; test: Inhibition of NAE (unknown origin) using Nedd-8 as substrate incubated for 60 mins in presence of ATP and PPi by pyrophosphate exchange assay; format: protein-complex assay
Procedure, shortened: (§1)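 Pyrophosphate exchange assay of E1 activity at 1 mM ATP. Substrates were SUMO1 or SUMO2 for SAE, Ub for UAE and Nedd-8 for NAE.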

[28] = target: T1, SUMO-activating enzyme; test: Inhibition of SAE (unknown origin) using SUMO2 as substrate incubated for 60 mins in presence of ATP and PPi by pyrophosphate exchange assay; format: protein-complex assay; procedure, shortened: as §1
[29] = Inhibition of UAE in human HCT116 cells assessed as reduction in conjugation of ubiquitin to […] by Western blot analysis; format: cell-based; details: hct-116
Procedure, shortened: (§2)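 HCT116 cells, quantitative Western blot of E2–UBL conjugates. Read-outs were SUMO–UBC9 for SAE, ubiquitin–[…] for UAE and Nedd-8–[…] for NAE.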

[30] = target: T2, NEDD8 activating enzyme; test: Inhibition of NAE in human HCT116 cells assessed as reduction in conjugation of Nedd8 […] by Western blot analysis; format: cell-based, HCT-116; procedure, shortened: as §2
[31] = Inhibition of UAE (unknown origin) using Ub as substrate incubated for 60 mins in presence of ATP and PPi by pyrophosphate exchange assay; set-up: species or system Homo sapiens; procedure, shortened: as §1
[32] = target: T1, SUMO-activating enzyme; test: Inhibition of SAE in human HCT116 cells assessed as reduction in conjugation of SUMO proteins to UBC9 by Western blot analysis; format: cell-based, HCT-116; procedure, shortened: as §2
[33] = target: T1, SUMO-activating enzyme; test: Inhibition of SAE (unknown origin) using SUMO1 as substrate incubated for 60 mins in presence of ATP and PPi by pyrophosphate exchange assay; format: protein-complex assay; procedure, shortened: as §1

efflux ratio [1]: > 16
Vd [2]: 5 L/kg
IC50 [3]: > 1 µM
Papp A→B [4]: 4 ×10⁻⁶ cm/s
clearance [5]: 86.7 mL/min/kg
logD [7]: 1.9
solubility at 24 h [9]: 100 µg/mL (≈ 173 µM)
IC50 [10]: 0.386 µM
half-life [11]: 1.5 h
AUC [12]: 0.6 µM·h
AUC [13]: 0.3 µM·h
bioavailability [14]: 19%
clearance [15]: 1.67 mL/min/kg
IC50 [17]: 0.01 µM
AUC [18]: 12.5 µM·h
Vd [19]: 0.2 L/kg
AUC [21]: 24.1 µM·h
IC50 [22]: 0.05 µM
half-life [23]: 4 h
bioavailability [24]: 18%
Papp B→A [25]: 64 ×10⁻⁶ cm/s
pKa [26]: 3.5
SMILES: Cc1sc(C(=O)c2cncnc2N[C@@H]2C[C@H](COS(N)(=O)=O)[C@@H](O)C2)cc1C1OCCc2ccc(Cl)cc21 (stereo in doubt)
IC50 [6]: 0.0004 µM
EC50 [8]: 0.11 µM
EC50 [16]: 0.004 µM
IC50 [20]: 0.003 µM

IC50 [3]: 0.058 µM
IC50 [27]: 0.3 µM
IC50 [10]: 0.029 µM
IC50 [29]: 0.41 µM
IC50 [30]: 1.4 µM
IC50 [31]: 1.1 µM
SMILES: NS(=O)(=O)OC[C@H]1C[C@@H](Nc2ncncc2C(=O)c2ccn(Cc3ccccc3)n2)[C@H](O)[C@@H]1O
IC50 [6]: 0.001 µM
IC50 [28]: 0.05 µM
IC50 [20]: 0.026 µM
IC50 [32]: 0.006 µM
IC50 [33]: 0.006 µM
